Laboratory results: ChEMBL document CHEMBL1144722 (J Nat Prod, 2008)
The source made the active and inactive calls. The rule behind the calls is not given here.

What was measured:
Assay type in all cases: functional, cell-based
[1] = tested on: Epithelial cell; assay: (§1) Antiproliferative activity against mouse +SA mammary epithelial cells after 4 days by MTT assay
How it was run: (§2)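 Highly malignant +SA mouse mammary epithelial cells kept in serum-free medium with 10 ng/mL EGF and 10 µg/mL insulin as mitogens. Seeded at 5 × 10⁴ cells/well, 6 wells/group, and fed medium containing compound at 0.01–1000 µM, compared with vehicle controls. After 4 days of culture, viable cell number was read by MTT colorimetric assay.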

[2] = tested on: Epithelial cell; assay: Antiproliferative activity against mouse +SA mammary epithelial cells at 15 to 40 uM after 4 days by MTT assay; how it was run: as §2
[3] = as §1; conditions: Epithelial cell, 96 h; how it was run: as §2

Row | Structure (SMILES) | Activity [1] | Activity [2] | IC50 [3] [µM]
1 | CCNC(=O)O[C@H]1/C=C(\C)CC/C=C(\C)CC[C@@H](C(C)C)/C=C/[C@@](C)(O)C1 | inactive | – | –
2 | C/C1=C\[C@H](OC(=O)NCc2ccccc2)C[C@](C)(O)/C=C/[C@H](C(C)C)CC/C(C)=C/CC1 | inactive | – | –
3 | C/C1=C\[C@H](OC(=O)NCCCl)C[C@](C)(O)/C=C/[C@H](C(C)C)CC/C(C)=C/CC1 | inactive | – | –
4 | C/C1=C/C(=O)C[C@](C)(O)/C=C/[C@H](C(C)C)CC/C(C)=C/CC1 | – | Active | –
5 | CC(=O)O[C@H]1/C=C(\C)CC/C=C(\C)CC[C@@H](C(C)C)/C=C/[C@@](C)(O)C1 | Active | – | –
6 | CC(=O)O[C@H]1/C=C(\C)CC/C=C(\C)[C@@H](O)C[C@@H](C(C)C)/C=C/[C@@](C)(O)C1 | – | Active | 20
7 | CC(=O)O[C@H]1/C=C(\C)CC[C@@H]2OC(=N)S[C@@]2(C)CC[C@@H](C(C)C)/C=C/[C@@](C)(O)C1 | inactive | – | –
8 | CC(=O)O[C@H]1/C=C(\C)CC/C=C(\C)[C@H](O)C[C@@H](C(C)C)/C=C/[C@@](C)(O)C1 | – | Active | 30
9 | CC(C)=CCC/C(C)=C/CC/C(C)=C/CC[C@]1(C)CCc2cc(O)cc(C)c2O1 [DELTA-TOCOTRIENOL] | – | – | 7
10 | C/C1=C\C(=O)C[C@](C)(O)/C=C/[C@H](C(C)C)CC/C(C)=C/CC1 | – | inactive | –
11 | CC(=O)/C=C/C(CC/C(C)=C/CC/C(C)=C/C(C)=O)C(C)C (stereo not given) [SECOCEMBRANOID] | – | Active | 15
12 | CC(=O)O[C@H]1/C=C(\C)CC[C@H](O)[C@@](C)(SC#N)CC[C@@H](C(C)C)/C=C/[C@@](C)(O)C1 | inactive | – | –
